Measurements published in ChEMBL document CHEMBL5653623 (J Pharmacol Exp Ther, 2015).
Activity calls are given as the source filed them. The calls are words filed in the database; no cut-off is given here.

How the values were obtained:
[1] = biological target: T1, Dual specificity protein kinase TTK (Homo sapiens, UniProt P33981); test: Inhibition of TTK (unknown origin)
T1 sequence (P33981 whole entry): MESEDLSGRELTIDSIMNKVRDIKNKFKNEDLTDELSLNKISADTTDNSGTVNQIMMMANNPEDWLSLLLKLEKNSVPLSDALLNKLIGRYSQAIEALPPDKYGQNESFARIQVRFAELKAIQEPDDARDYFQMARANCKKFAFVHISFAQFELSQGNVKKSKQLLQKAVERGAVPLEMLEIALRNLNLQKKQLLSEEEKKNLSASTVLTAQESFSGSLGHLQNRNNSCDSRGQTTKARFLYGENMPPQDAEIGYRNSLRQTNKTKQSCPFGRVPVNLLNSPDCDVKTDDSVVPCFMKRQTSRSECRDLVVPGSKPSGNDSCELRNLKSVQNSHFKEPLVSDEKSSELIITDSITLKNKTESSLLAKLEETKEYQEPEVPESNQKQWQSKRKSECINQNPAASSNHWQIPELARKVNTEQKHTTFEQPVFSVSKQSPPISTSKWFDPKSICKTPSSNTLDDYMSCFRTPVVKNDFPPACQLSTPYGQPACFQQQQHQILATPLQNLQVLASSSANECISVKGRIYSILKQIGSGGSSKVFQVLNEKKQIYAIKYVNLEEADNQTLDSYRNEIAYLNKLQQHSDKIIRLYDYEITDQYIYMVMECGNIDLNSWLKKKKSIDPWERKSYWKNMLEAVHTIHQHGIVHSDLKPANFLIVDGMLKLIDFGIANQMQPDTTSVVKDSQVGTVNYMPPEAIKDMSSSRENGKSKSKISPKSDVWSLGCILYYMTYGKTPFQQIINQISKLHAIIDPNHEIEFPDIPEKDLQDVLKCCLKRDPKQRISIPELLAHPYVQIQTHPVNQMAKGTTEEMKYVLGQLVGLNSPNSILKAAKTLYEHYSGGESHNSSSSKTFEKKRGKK

[2] = biological target: Sodium-dependent noradrenaline transporter (Homo sapiens, UniProt P23975); test: Inhibition of norepinephrine transporter (unknown origin)
Chain of Sodium-dependent noradrenaline transporter (P23975 whole entry): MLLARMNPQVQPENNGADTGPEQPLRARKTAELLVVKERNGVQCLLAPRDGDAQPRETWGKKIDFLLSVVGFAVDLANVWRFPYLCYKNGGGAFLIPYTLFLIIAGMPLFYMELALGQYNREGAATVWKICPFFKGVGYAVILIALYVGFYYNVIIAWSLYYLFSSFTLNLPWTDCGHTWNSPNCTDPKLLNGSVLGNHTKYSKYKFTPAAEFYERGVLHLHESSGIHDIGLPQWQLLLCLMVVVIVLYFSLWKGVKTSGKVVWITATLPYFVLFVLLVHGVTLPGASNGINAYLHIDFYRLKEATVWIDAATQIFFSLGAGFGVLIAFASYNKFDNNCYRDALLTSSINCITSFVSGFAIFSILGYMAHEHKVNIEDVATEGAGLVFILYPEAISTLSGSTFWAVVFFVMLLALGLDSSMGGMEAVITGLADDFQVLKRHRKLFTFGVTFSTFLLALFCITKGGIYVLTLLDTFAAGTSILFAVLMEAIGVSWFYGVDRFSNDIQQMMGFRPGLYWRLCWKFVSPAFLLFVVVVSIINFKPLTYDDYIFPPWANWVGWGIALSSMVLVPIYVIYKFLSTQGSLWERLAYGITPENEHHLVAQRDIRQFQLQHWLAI
How it was run: (§1)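 Radioligand binding selectivity screen was run at 10 μM, mean of three determinations. Where inhibition exceeded 50%, full concentration-displacement curves were run in triplicate and IC50 was obtained by nonlinear least-squares regression.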

[3] = Effect on spontaneous locomotor activity in C57Bl/6 mouse assessed as rearing behaviour administered for 11 days by truScan photo beam activity system analysis; format: toxicity; conditions: in vivo, 264 h, time 11 day
How it was run: (§2)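 Male C57Bl/6 mice, singly housed on a reversed 12 h light cycle, were fed diet formulated to give 3, 10, 30, 60 or 120 mg/kg/day (assumes 3 g/day intake) or untreated diet for 11 days. Body weight and food intake were monitored. Spontaneous locomotion and rearing were recorded over 60 min. On day 11, mice were euthanized 4, 8 or 24 h after dark onset and plasma and brain drug levels measured; n = 5 per group.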

[4] = biological target: Leucine-rich repeat serine/threonine-protein kinase 2 (Mus musculus) (UniProt Q5S006); test: In vivo inhibition of LRRK2 in C57Bl/6 mouse brain assessed as total LRRK2 protein level at 3 to 120 mg/kg administered for 11 days and measured for 4 to 24 hrs by Western blotting analysis; format: functional, organism-based; conditions: dose 3-120 mg/kg, time 11.0 day
Chain of Leucine-rich repeat serine/threonine-protein kinase 2 (Mus musculus) (Q5S006 whole entry): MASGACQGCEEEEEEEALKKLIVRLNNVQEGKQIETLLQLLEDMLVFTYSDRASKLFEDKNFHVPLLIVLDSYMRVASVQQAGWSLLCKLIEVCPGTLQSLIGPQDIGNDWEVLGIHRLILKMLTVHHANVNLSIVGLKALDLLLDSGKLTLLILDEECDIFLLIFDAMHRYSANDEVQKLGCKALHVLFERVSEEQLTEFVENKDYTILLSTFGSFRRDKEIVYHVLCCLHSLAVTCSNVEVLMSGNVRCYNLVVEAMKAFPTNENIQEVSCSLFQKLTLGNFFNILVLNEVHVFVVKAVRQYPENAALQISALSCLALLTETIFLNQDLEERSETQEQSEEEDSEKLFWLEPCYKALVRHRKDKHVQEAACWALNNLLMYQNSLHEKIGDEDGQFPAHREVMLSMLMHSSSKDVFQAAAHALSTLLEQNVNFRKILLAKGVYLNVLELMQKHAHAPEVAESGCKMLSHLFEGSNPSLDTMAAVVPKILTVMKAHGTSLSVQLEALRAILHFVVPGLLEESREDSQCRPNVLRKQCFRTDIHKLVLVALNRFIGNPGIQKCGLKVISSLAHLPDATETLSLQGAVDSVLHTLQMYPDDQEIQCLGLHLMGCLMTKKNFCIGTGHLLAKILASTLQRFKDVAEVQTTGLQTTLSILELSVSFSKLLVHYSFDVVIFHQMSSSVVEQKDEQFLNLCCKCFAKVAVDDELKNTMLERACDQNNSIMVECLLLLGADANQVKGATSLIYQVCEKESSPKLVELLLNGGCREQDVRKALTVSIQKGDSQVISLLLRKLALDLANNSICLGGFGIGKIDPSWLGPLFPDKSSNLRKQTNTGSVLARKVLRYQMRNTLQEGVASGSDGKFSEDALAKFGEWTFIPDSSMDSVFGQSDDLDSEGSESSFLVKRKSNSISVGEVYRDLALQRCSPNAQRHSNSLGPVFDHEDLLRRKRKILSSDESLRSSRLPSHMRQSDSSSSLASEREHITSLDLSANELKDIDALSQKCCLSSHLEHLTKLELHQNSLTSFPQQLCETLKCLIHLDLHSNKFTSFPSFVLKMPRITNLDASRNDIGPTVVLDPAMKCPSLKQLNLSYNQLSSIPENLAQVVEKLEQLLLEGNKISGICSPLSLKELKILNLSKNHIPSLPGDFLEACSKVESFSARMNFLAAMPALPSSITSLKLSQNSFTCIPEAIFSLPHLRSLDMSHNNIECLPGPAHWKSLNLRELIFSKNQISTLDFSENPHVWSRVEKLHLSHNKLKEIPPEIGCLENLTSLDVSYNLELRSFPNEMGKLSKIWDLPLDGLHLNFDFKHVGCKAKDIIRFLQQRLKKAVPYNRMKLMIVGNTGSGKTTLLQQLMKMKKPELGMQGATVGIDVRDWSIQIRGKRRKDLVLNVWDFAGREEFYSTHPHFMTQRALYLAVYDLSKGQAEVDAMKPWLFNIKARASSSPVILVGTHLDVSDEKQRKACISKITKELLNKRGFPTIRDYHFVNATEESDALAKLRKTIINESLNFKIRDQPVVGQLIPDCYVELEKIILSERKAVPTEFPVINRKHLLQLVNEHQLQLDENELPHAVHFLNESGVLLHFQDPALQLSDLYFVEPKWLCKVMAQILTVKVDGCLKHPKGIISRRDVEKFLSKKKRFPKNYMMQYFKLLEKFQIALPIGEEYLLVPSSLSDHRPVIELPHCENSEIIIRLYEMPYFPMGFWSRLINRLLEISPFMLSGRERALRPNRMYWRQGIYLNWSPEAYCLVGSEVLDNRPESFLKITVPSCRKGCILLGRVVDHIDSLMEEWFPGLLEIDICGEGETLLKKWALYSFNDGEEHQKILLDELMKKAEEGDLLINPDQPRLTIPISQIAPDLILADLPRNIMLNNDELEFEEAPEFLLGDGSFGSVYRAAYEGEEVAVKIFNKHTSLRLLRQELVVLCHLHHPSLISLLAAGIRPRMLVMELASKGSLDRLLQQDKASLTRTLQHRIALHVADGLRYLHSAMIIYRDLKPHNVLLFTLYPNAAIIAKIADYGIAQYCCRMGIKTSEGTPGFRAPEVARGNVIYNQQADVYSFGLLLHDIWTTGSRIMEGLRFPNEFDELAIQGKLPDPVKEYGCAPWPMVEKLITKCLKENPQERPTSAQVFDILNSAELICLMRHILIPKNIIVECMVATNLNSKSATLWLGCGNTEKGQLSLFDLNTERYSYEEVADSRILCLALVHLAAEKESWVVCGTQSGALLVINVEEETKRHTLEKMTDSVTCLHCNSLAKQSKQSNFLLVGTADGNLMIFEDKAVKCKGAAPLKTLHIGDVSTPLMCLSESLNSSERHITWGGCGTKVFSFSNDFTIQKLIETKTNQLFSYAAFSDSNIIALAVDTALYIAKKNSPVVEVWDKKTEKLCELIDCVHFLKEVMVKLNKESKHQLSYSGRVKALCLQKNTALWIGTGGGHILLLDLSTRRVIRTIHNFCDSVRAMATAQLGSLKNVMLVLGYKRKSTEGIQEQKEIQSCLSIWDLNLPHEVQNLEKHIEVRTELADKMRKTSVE
How it was run: (§3)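 Male C57Bl/6 mice, singly housed on a reversed light cycle. Fed drug diet targeted to 3, 10, 30, 60 or 120 mg/kg/day (assuming 3 g/day intake), or untreated diet, for 11 days. Killed 4, 8 or 24 h after dark-cycle onset, n = 5 per group. Cortex immunoblotted for pSer935/total LRRK2 and total LRRK2/GAPDH. Total LRRK2 detected with MJFF2 antibody.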

[5] = biological target: Leucine-rich repeat serine/threonine-protein kinase 2 (Mus musculus) (UniProt Q5S006); test: In vivo inhibition of LRRK2 in C57Bl/6 mouse brain assessed as reduction in pSer935 LRRK2 at 10 to 120 mg/kg administered for 11 days and measured for 8 to 24 hrs by Western blotting analysis; format: functional, organism-based; conditions: dose 10-120 mg/kg, time 11.0 day; how it was run: as §3
[6] = Unbound brain concentration in C57Bl/6 mouse administered for 11 days; format: ADME, tissue-based; conditions: in vivo, 264 h, dose 3-100 mg/kg, time 11 day; how it was run: as §2
[7] = Unbound plasma concentration in C57Bl/6 mouse administered for 11 days and measured after 24 hrs; format: ADME, cell-free; conditions: 264 h, time 11 day; how it was run: as §2
[8] = biological target: Leucine-rich repeat serine/threonine-protein kinase 2 (Mus musculus) (UniProt Q5S006); test: In vivo inhibition of LRRK2 in C57Bl/6 mouse kidney assessed as reduction in pSer935 LRRK2 administered for 11 days by Western blotting analysis; format: functional, organism-based; conditions: time 11.0 day
How it was run: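 Same 11-day in-diet design in male C57Bl/6 mice: 3-120 mg/kg/day or untreated diet, killed 4, 8 or 24 h after dark-cycle onset, n = 5 per group. Kidneys dissected for Western blot of pSer935 and total LRRK2, with total LRRK2 detected by MJFF-2 antibody.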

Mus musculus [9] = test: Effect on histological changes in 20 weeks old MitoPark mouse kidney assessed as kidney darkening at 30 mg/kg/day administered for 15 weeks by hematoxylin and eosin staining based microscopic analysis; format: functional, organism-based
How it was run: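 MitoPark mice were fed diet targeting 30 mg/kg/day or vehicle for 15 weeks and euthanized at 20 weeks of age (n=5/group). Kidney and lung were fixed in 10% neutral buffered formalin, paraffin-embedded, sectioned at 5 µm, H&E-stained and examined microscopically.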

[10] = biological target: T2, Peroxisome proliferator-activated receptor gamma (Homo sapiens, UniProt P37231); test: Inhibition of peroxisome proliferator-activated receptors gamma (unknown origin); how it was run: as §1
T2 sequence (P37231 whole entry): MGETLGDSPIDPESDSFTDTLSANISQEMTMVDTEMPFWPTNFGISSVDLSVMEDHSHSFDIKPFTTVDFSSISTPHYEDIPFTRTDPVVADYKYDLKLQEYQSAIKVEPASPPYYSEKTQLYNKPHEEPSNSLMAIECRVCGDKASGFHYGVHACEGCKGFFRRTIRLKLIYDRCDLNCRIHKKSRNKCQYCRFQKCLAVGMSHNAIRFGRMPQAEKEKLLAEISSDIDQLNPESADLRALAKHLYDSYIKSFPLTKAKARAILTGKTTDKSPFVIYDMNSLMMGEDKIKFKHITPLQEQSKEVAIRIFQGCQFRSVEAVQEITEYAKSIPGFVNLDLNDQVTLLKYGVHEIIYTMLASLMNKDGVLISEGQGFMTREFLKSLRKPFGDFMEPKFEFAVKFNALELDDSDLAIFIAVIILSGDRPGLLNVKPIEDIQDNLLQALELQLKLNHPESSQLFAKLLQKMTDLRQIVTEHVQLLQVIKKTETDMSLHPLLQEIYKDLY

[11] = Unbound brain concentration in C57Bl/6 mouse at 100 mg/kg, po administered for 1 hr; format: ADME, organism-based; conditions: in vivo
Mus musculus [12] = test: Effect on behavioral changes in 8 weeks old MitoPark mouse striatum assessed as HVA level at 30 mg/kg/day administered for 3 weeks by HPLC analysis; format: functional
How it was run: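 Striatum from MitoPark mice on diet targeting 30 mg/kg/day or vehicle diet (wild-type littermate controls) was homogenized by sonication in 0.1 M acid at 0.1 g/mL. Samples were held 60 min at 4 °C and centrifuged. Dopamine, DOPAC and HVA were measured by HPLC with electrochemical detection against a 3,4-DHBA internal standard and standard curves. Mean ± SEM.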

IC50 [1]: 0.935 µM
IC50 [2]: 3.8 µM
inhibition [4]: inactive
inhibition [5]: Active
Drug uptake(free) [6]: Dose-Dependent Effect
Drug uptake(free) [7]: Active
inhibition [8]: Active
IC50 [10]: 6.5 µM
Drug uptake(free) [11]: 272.9 nM
SMILES: C[C@@H]1CN(c2cc(-c3n[nH]c4ccc(OC5(C)CC5)cc34)ncn2)C[C@H](C)O1 [MLi-2]
Activity [3]: Non-Toxic
Activity (Mus musculus [9]): inactive
Activity (Mus musculus [12]): 267.6 ng/g
